One assay has as its system Pyricularia oryzae. The assay is described as follows: Antifungal activity against Magnaporthe oryzae assessed as inhibition of spore germination incubated for 8 hrs. The format is functional, organism-based.
For another assay, the system named is Pseudomonas. The assay is described as follows: Antibacterial activity against Pseudomonas lachrymans ATCC 11921 by modified broth dilution method. The format is functional. The essentials:
(§1)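 MIC read in 96-well plates by a modified broth dilution test; streptomycin sulfate as positive control.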

Another assay relates to Ralstonia solanacearum. The assay is described as follows: Antibacterial activity against Ralstonia solanacearum ATCC 11696 by modified broth dilution method. The format is functional. On the technique in general: In broth dilution the organism is exposed to a series of concentrations in liquid medium.
A further assay concerns Bacillus subtilis. In words: Antibacterial activity against Bacillus subtilis ATCC 11562 by modified broth dilution method. The format is functional. The essentials: as §1
A short description of assay [1]: Cytotoxicity against human HCT8 cells by MTT assay. To be noted: HCT-8. (In general: Formazan colour is commonly taken as a measure of viable cells.)
The test system of another assay is A549. The assay is described as follows: Cytotoxicity against human A549 cells by MTT assay. The format is functional, cell-based.
Assay [2] relates to Staphylococcus haemolyticus. In words: Antibacterial activity against Staphylococcus haemolyticus ATCC 29970 by modified broth dilution method. The format is functional. A digest of the protocol: as §1
Assay [3] concerns Agrobacterium tumefaciens. The assay is described as follows: Antibacterial activity against Agrobacterium tumefaciens No.8 ATCC 11158 by modified broth dilution method. The format is functional. The essentials:
as §1

Assay [4] can be described thus: Cytotoxicity against human BGC823 cells by MTT assay. The note with it: BGC-823.
Assay [5] in a line: Cytotoxicity against human Bel7402 cells by MTT assay. To be noted: Bel-7402.
The next assay deals with A2780. In words: Cytotoxicity against human A2780 cells by MTT assay.
The subject of a further assay is Xanthomonas vesicatoria. The assay is described as follows: Antibacterial activity against Xanthomonas vesicatoria ATCC 11633 by modified broth dilution method. The format is functional. The essentials:
as §1

SMILES strings stand for the structures.

A word on the IC50: it is the midpoint of a concentration-inhibition curve. By MIC is commonly meant the smallest concentration in the dilution series that meets the test's criterion for growth inhibition.

Consider `O=C1CC[C@@H](O)[C@@]23O[C@@]12C1(Oc2cccc4cccc(c24)O1)[C@H](O)[C@@H](O)[C@@H]3O`, for which the IC50 with Pyricularia oryzae is over 200 µg/mL; in assay [1], over 10 µM; in the assay on A549 it was over 10 µM; in [4] it was over 10 µM; in assay [5], over 10 µM; with A2780, over 10 µM. Also, the minimal inhibitory concentration (MIC) (in the assay with Pseudomonas; in the assay on Ralstonia solanacearum; in the assay on Bacillus subtilis; in [2]; in assay [3]; against Xanthomonas vesicatoria) was over 250 µg/mL throughout.
As to `O=C1C[C@H](O)[C@H](O)C2=C[C@H](O)[C@@H](O)C3(Oc4cccc5cccc(c45)O3)[C@]12O`, the IC50 in the assay with Pyricularia oryzae is over 200 µg/mL; in assay [1] it was over 10 µM; with A549, over 10 µM; in [4] it was over 10 µM; in assay [5] it was over 10 µM; with A2780 it was over 10 µM. Besides, the MIC (with Pseudomonas; in the assay on Ralstonia solanacearum; against Bacillus subtilis; in [2]; in assay [3]; in the assay with Xanthomonas vesicatoria) was over 250 µg/mL throughout.
With `O=C1CCC2(Oc3cccc4cccc(c34)O2)c2c(Cl)ccc(O)c21`, the IC50 is over 200 µg/mL in the assay on Pyricularia oryzae; over 10 µM in [1]; over 10 µM with A549; over 10 µM in assay [4]; over 10 µM in assay [5]; over 10 µM with A2780. The minimum inhibitory concentration (MIC) (in the assay with Pseudomonas; against Ralstonia solanacearum; against Bacillus subtilis; in assay [2]; in assay [3]; in the assay on Xanthomonas vesicatoria) was over 250 µg/mL in each case.
Turning to `O=C1C[C@H](O)[C@H](O)[C@@]23O[C@@]12C1(Oc2cccc4cccc(c24)O1)[C@@H]1O[C@@H]1[C@@H]3O`, the IC50 was over 200 µg/mL with Pyricularia oryzae; over 10 µM in assay [1]; over 10 µM in the assay on A549; over 10 µM in assay [4]; over 10 µM in assay [5]; over 10 µM in the assay on A2780. The MIC (against Pseudomonas; against Ralstonia solanacearum; with Bacillus subtilis; in assay [2]; in assay [3]; against Xanthomonas vesicatoria) was over 250 µg/mL in each case.
`O[C@@H]1C=C[C@H](O)[C@@]23O[C@@]12C1(Oc2cccc4cccc(c24)O1)[C@@H]1O[C@@H]1[C@@H]3O`: the IC50 is over 200 µg/mL in the assay with Pyricularia oryzae; over 10 µM in [1]; over 10 µM with A549; over 10 µM in assay [4]; over 10 µM in [5]; over 10 µM in the assay with A2780. For the same compound, the minimal inhibitory concentration (MIC) (in the assay on Pseudomonas; with Ralstonia solanacearum; with Bacillus subtilis; in [2]; in assay [3]; with Xanthomonas vesicatoria) was over 250 µg/mL throughout.
Turning to `O[C@@H]1CC[C@H](O)[C@@]23O[C@@]12C1(Oc2cccc4cccc(c24)O1)[C@@H]1O[C@@H]1[C@@H]3O`, the IC50 with Pyricularia oryzae was over 200 µg/mL; in assay [1] it was over 10 µM; with A549, over 10 µM; in assay [4], over 10 µM; in [5] it was over 10 µM; with A2780, over 10 µM. The minimum inhibitory concentration (MIC) (in the assay on Pseudomonas; against Ralstonia solanacearum; in the assay on Bacillus subtilis; in assay [2]; in assay [3]; in the assay with Xanthomonas vesicatoria) was over 250 µg/mL in each case.
Take `O=C1CCC2(Oc3cccc4cccc(c34)O2)c2c(O)ccc(O)c21` [PALMARUMYCIN CP17]: the half-maximal inhibitory concentration (IC50) in the assay on Pyricularia oryzae is over 200 µg/mL; in assay [1], over 10 µM; with A549, over 10 µM; in [4], over 10 µM; in [5] it was over 10 µM; with A2780 it was over 10 µM. Moreover, the minimum inhibitory concentration (MIC) (in the assay with Pseudomonas; against Ralstonia solanacearum; with Bacillus subtilis; in assay [2]; in assay [3]; with Xanthomonas vesicatoria) was over 250 µg/mL in each case.
